Source: PubChem BioAssay
In the library only some 2% were active in any assay of this set; here they are far more common.
CHRM5 antagonist = antagonists of human muscarinic M5 receptor (CHRM5); 0.59% of 360,000 active; AID 624040; inhibition, % at 3 µM; CHO-hM5 cells, Fluo-8 calcium fluorescence, ACh EC80;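 active = inhibition above a per-plate cutoff, the mean of that plate's test compounds plus 3 SD, cut at about 27% in these data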;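 note: 0% = acetylcholine EC80 with DMSO and 100% = DMSO without agonist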
Target sequence (P08912 whole entry, looked up): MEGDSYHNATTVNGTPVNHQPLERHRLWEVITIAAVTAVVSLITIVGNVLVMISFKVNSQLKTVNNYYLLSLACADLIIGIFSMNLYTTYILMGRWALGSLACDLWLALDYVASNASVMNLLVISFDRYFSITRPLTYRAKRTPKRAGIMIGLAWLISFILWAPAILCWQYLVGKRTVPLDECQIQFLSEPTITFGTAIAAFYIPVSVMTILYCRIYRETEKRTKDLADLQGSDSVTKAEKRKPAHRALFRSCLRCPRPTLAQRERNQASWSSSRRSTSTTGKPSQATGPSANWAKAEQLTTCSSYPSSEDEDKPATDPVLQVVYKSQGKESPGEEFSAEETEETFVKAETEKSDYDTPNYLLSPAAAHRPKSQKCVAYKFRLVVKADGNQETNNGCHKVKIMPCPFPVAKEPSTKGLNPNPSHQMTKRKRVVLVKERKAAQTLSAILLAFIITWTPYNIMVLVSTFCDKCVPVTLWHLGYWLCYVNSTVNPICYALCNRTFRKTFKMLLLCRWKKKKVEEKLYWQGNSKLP
CHRM1 agonist = agonists of human M1 muscarinic receptor. activation, % at 3 µM. CHO-K1 hM1, Fluo-8 calcium fluorescence, agonist mode; 0% DMSO, 100% acetylcholine EC100. AID 588814. P11229. 0.33% of 360,000 active;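 active = activation above the run's mean compound activation plus 3 SD, cut at about 16% in these data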;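 note: peak over basal fluorescence ratio within a 140 s kinetic read after compound addition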
M5 ag = agonists of human muscarinic M5 receptor (CHRM5); P08912; CHO-K1 hM5 cells, Fluo-8 calcium fluorescence; 0% DMSO wells, 100% maximal acetylcholine response; activation, % at 3 µM; 0.19% of 360,000 active;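 active = activation above the run's mean over test compounds plus 3 SD, cut at about 23% in these data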;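 note: signal is peak over basal fluorescence ratio across the kinetic read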
CHRM1 antagonist = human CHRM1 antagonism | 1.3% of 360,000 active | P11229 | inhibition, % at 3 µM | CHO-K1 hM1, Fluo-8 calcium fluorescence, ACh EC80 antagonist;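 active = percent inhibition above its own plate's cutoff, namely the mean of that plate's compound wells plus 3 SD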;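 note: peak over basal fluorescence ratio during 140 s after agonist addition; 0% = ACh EC80 plus DMSO and 100% = DMSO alone without agonist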
CHRM5 PAM = potentiates acetylcholine response at human M5 receptor | P08912 | CHO-K1 hM5, Fluo-8 calcium, ACh EC20 PAM; 0% = ACh EC20, 100% = ACh EC100 | activation, % at 3 µM | 0.3% of 360,000 active | AID 624038;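 active = activation above the run cutoff, the mean activation of all test compounds plus 3 SD, cut at about 18% in these data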
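Assay system: CHO-K1 hM5 cells / Incubation: Fluo-8 loading 80 min at 37 °C plus 30 min room temperature / Technique: Fluo-8 calcium dye fluorescence, kinetic read / Repeats: single replicate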
M1 PAM = human CHRM1 positive allosteric modulation | P11229 | CHO-K1 hM1, Fluo-8 calcium fluorescence, ACh EC20; 0% = ACh EC20, 100% = maximal ACh | activation, % at 3 µM | 0.088% of 360,000 active | AID 588819; in the data active = activation above about 19%, passing the limit was not always enough
An asterisk follows results filed as active; nt = not tested or not shown; ! = not active in a repeat.

SMILES | CHRM5 antagonist | CHRM1 agonist | M5 ag | CHRM1 antagonist | CHRM5 PAM | M1 PAM
O=C(CSc1n[nH]c(=O)n1C1CC1)Nc1cc(Cl)ccc1Oc1ccccc1 | 30.4* | 2.4 | 3.7 | 45.9* | -20.1 | -15.7
CC1(C(=O)NC2CCCCCC2)CCN1C(=O)Cc1ccc(-c2ccccc2)cc1 (stereo not given) | 9.8 | -1.1 | 1.9 | 6.7 | -7.7 | 0.3
Cc1onc(-c2ccccc2)c1C(=O)NC(=S)NNC(=O)c1ccccc1O | -0.6 | 74.2* | 19.8 | 15.8 | -16.5 | -20.7
CC(O)(c1ccncc1)c1nc(-c2cccc(C(F)(F)F)c2)cs1 (stereo not given) | 18.6 | -2.0 | 2.9 | 29.8* | -9.2 | -10.6
CN(CC(=O)Nc1ccccc1Br)C(=O)CNC(=O)c1cccs1 | 12.0 | -1.7 | 0.0 | 33.6* | -7.4 | -4.4
CC1(C(=O)NS(=O)(=O)C2CC2)CCN(C(=O)c2ccccc2C(F)(F)F)C1 (stereo not given) | -8.2 | -4.3 | 0.6 | 6.3 | 5.5 | -3.7
Cc1c(C(=O)N/N=C/c2ccc(N3CCOCC3)cc2)nc2ccccn12 | 6.3 | -0.8 | 0.7 | -7.0 | -2.8 | 6.8
C#CCN1C=CC(=O)[C@@H](OC(=O)Nc2ccc(Cl)cc2)[C@H]1c1ccccc1Br | 4.6 | 0.1 | 1.4 | -0.5 | 0.0 | 2.7
Clc1ccc(NN(Cc2ccncc2)c2ccc(Cl)cc2)cc1 | 3.2 | -8.3 | -2.4 | 2.8 | -9.2 | -7.2
Cc1cccc(C)c1NC(=O)CN1CCN(C(=O)CN2C(=O)NC3(CCCCC3C)C2=O)CC1 (stereo not given) | -0.7 | 3.6 | 2.0 | -27.8 | 1.3 | 28.5*
CC(=O)c1ccccc1OCCOCCOc1ccccc1C(C)=O | 9.3 | -5.6 | 6.0 | 4.4 | -11.6 | -8.8
COc1ccc(COC(=O)C2=C(C)NC(=O)NC2c2ccc(F)cc2)cc1 (stereo not given) | 3.7 | -3.1 | 0.5 | -1.9 | -8.2 | -3.5
CCN(CC)CCNC(=O)c1ccc(NC(=O)c2cccc(S(=O)(=O)N3c4ccccc4CC3C)c2)cc1 (stereo not given) | 98.3* | -5.5 | -7.9 | 100.3* | -15.0 | -22.7
CCC1CCCCN1CCCNC(=O)CC1Oc2ccccc2NC1=O (stereo not given) | -0.4 | -13.1 | -3.4 | 16.7 | -1.6 | -8.5
CC(C)C(=O)N1CCCC1(C)C(=O)Nc1ccccc1 (stereo not given) | 2.2 | -0.3 | 1.8 | -4.9 | -5.4 | 4.6
O=C(NCCO[N+](=O)[O-])c1cccnc1 | 37.7* | -7.7 | -1.2 | 52.7 | -18.6 | -26.6
CCN(CC)C(=O)c1oc2ccc(S(=O)(=O)N3CC(C)CC(C)C3)cc2c1C (stereo not given) | 30.1* | -5.2 | -1.8 | 15.9 | -12.3 | -8.6
Cc1ccc(-c2[nH]ncc2/C=N/n2c(COc3ccccc3)nc3ccccc3c2=O)cc1 | 7.7 | -6.9 | 2.3 | 29.4* | -13.2 | -14.7
Cc1cc(Cl)ccc1OCC(=O)Nc1ccncc1 | 32.6* | 3.9 | 3.0 | 26.3 | -22.4 | -8.2
CCOC(=O)C1=NN(C(=O)c2ccc(C)cc2)C(O)(c2ccc(Cl)cc2)C1 (stereo not given) | -0.4 | 22.0* | 5.6 | 3.2 | -10.9 | -5.1
CN(C)CCCN(C(=O)c1ccco1)c1nc2c(F)cccc2s1 | 20.0 | 6.5 | -19.8 | 47.2* | -30.8 | -14.7
CCOC(=O)C(=O)N(C)c1c(CC)nc2c(OCc3ccccc3)cccn12 | 10.6 | -5.5 | 0.3 | -10.2 | -1.1 | 10.7
COc1cc(S(=O)(=O)NCC2CCCO2)c(OC)cc1Cl (stereo not given) | -10.1 | 5.4 | -0.3 | -63.0 | 2.4 | 25.9*
CN(C)C(C)(C)C#CCC(c1ccccc1)c1ccccc1 | 46.4* | -7.1 | -7.8 | 86.8* | -19.9 | -25.2
Cc1ccc(S(=O)(=O)/N=C2/NC(=O)/C(=C/c3cc([N+](=O)[O-])ccc3O)S2)cc1 | 8.2 | 32.0* | 49.0* | 29.4 | -18.0 | -15.1
SMILES | CHRM5 antagonist | CHRM1 agonist | M5 ag | CHRM1 antagonist | CHRM5 PAM | M1 PAM
CC(C)(C)OC(=O)C[C@@H]1C/C=C\C[C@@H](CC(=O)N(CCO)Cc2ccccc2)C(=O)N[C@@H](c2ccccc2)COC1=O | 29.4* | -4.1 | 0.2 | 15.2 | -26.3 | -11.6
O=C(Nc1nc(-c2cc3ccccc3o2)cs1)c1ccc(S(=O)(=O)N2CCCC2)cc1 | -4.1 | 1.9 | 3.7 | 10.2 | 3.6 | -8.1
NNC(=O)C(=O)/C=C1\NC2(CCCC2)Cc2ccccc21 | -2.6 | 5.2 | -2.7 | -17.7 | 8.1 | 21.8
COc1ccc(Cc2c(-c3ccc(F)cc3)nc3ccc(Cl)cn23)c(C)c1 | -0.6 | -5.8 | -1.2 | -19.9 | 2.5 | -1.8
CC1CCC(C(C)C)C(OC(=O)Cn2c(-c3ccc(Cl)cc3)[n+](C)c3ccccc32)C1 (stereo not given) | 22.0 | -3.8 | -16.1 | 42.0* | -17.9 | -19.2
C=C(C)CN(CC)C(=O)COc1ccc(S(=O)(=O)Nc2ccc(OC)cc2)cc1 | 6.7 | 20.6* | 20.0 | -0.2 | -12.9 | 3.0
CCOC(=O)C1(Cc2ccc(OC)cc2)CCN(C(=O)CN2CCCCC2=O)CC1 | 28.4* | -7.0 | -1.9 | 0.8 | -9.5 | 7.7
CCOc1ccccc1C(=O)N[C@H](C(=O)OCC(=O)Nc1nnc(-c2ccccc2)o1)C(C)C | 11.9 | -0.2 | 1.1 | 11.5 | 0.0 | -5.3
CCN(CC(=O)Nc1ccc(S(=O)(=O)N2CCCC2)cc1)Cc1ccccc1 | 5.0 | -5.8 | -6.2 | 45.3* | -5.6 | -23.0
COc1ccc2ccccc2c1C=NN1CCCCC1 | 20.1 | 21.4* | 17.5 | 9.4 | -7.5 | -8.5
O=C(O)CSc1nnc(CSc2nc3ccccc3s2)n1-c1ccccc1 | -3.6 | -6.8 | -3.7 | -7.3 | 20.2* | 7.4
CCOC(=O)C1CCN(c2ncnc3c(C)csc23)CC1 | 19.5 | 6.3 | 5.8 | 39.8* | -31.5 | -23.3
COCCNc1nc(NCCN2CCNC2=O)c2sccc2n1 | 0.3 | -8.6 | 0.3 | -15.1 | -3.8 | 11.2
CC1CN(C=O)CC(C)N1CCN1C(C)CN(C=O)CC1C (stereo not given) | 11.4 | 4.2 | 0.4 | -16.8 | -1.1 | 18.1
N#CCCC1(CCC#N)c2ccccc2C(=O)c2ccccc21 | -0.1 | -5.2 | -0.3 | -4.0 | 0.8 | 3.8
Cc1ccccc1OC(C)C(=O)Nc1ccc(S(=O)(=O)N2CCCC2)cc1 (stereo not given) | 3.3 | -4.5 | 0.2 | 88.5* | -3.5 | -23.1
Cc1ccc(C)c(Cn2nnc(C(=O)Nc3ccc4c(c3)OCCO4)c2N)c1 | 5.9 | 28.1* | 36.2* | 8.2 | 2.3 | 5.2
